Compounds with a hit are over-represented: about 2.9% of the library has one in this group of screens.
DENV2 CPE – inhibitors of DENV2 cytopathic effect, primary screen, cell-based, plate reader, single concentration; DENV2-infected cells, cytopathic effect rescue; CPE inhibition, % at 9.99 µM; 350,000 tested, 1.7% active; AID 651640, 2012; in the data active = CPE inhibition above about 20%, passing the limit was not always enough; inconclusive = no clear call, values can overlap the other calls; tested in BHK-21 cells;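 note: 0% = median of neutral control wells and 100% = median of positive control wells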
E-sel inducer – E-selectin induction in HUVECs, primary screen, imaging, HUVEC, immunofluorescence imaging, single point; P16581; normalized: neutral wells 0, TNF-alpha wells 100; activation, % at 7.58 µM; 260,000 tested, 0.37% active;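 active = mean E-selectin-positive cell signal at least 10% of the positive control, reached in at least 60% of replicates, without over 20% cell loss; inconclusive = no rule given, readout overlaps actives, possibly toxicity-flagged; inactive = the rest, including those meeting only one limit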
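Test system: HUVEC; input: 3,000 HUVEC/well; measured by: immunofluorescence imaging; read-out: % PE-positive cells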
SIRT5 inh – SIRT5 desuccinylase inhibitors, primary screen, biochemical, fluorescence imaging, single point, set 5. NAD-dependent protein deacylase sirtuin-5, mitochondrial (Homo sapiens), Q9NXA8. Purified SirT5, succinyl-peptide AMC, trypsin-coupled fluorescence. inhibition, % at 15 µM. 330,000 tested, 1.1% active. AID 652115, 2013; in the data active = inhibition above about 15%; inconclusive = no clear call, values can overlap the other calls
Target sequence (Q9NXA8 whole entry, looked up): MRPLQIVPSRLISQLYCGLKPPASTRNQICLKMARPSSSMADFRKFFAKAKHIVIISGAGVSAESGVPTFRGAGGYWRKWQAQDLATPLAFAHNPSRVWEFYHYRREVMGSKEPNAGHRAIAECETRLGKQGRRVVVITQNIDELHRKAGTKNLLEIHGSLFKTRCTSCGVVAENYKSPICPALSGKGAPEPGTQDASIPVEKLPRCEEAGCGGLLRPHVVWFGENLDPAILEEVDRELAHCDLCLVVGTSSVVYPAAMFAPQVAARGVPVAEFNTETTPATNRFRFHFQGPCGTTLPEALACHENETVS
An asterisk follows results filed as active; u = inconclusive; x = no result shown; ! = not active in a repeat.

SMILES | DENV2 CPE | E-sel inducer | SIRT5 inh
O=C(NCc1ccc(F)c(F)c1)C1CCC(=O)N(CCc2ccccc2)C1 (centres undefined) | 6 | x | 0
O=C1O[C@@H](c2ccccc2)[C@@H](c2ccccc2)N2[C@@H](c3ccccc3OCCO)[C@]3(C(=O)Nc4ccc(C#CCCO)cc43)[C@@H](C(=O)N3CCCCCCC3)[C@H]12 | 10 | x | 6
O=C(c1cccc(Cl)c1)N1CCC2CC1c1cc(-c3ccccc3)ccc12 (centres undefined) | -8 | 0 | -3
Cc1ccc(S(=O)(=O)Nc2ccc3c(c2)C(=O)N([C@@H](C)CO)C[C@H](C)[C@@H](CN(C)Cc2ccc(C(F)(F)F)cc2)OCCCC[C@@H](C)O3)cc1 | -25 | x | 17*
CCN(CC)CCNC(=O)c1cc2c(s1)-c1ccccc1SC2 | 8 | 0 | -7
O=C(O)c1ccccc1C=NNc1ccc([N+](=O)[O-])cn1 | -4 | 8 | 1
Cc1ccccc1NC(=O)C(C)OC(=O)C1CC(=O)N(Cc2ccco2)C1 (centres undefined) | -3 | x | -4
CCCNC(=O)C1(C)CCCN(C(=O)C2(c3ccc(Cl)cc3)CCCC2)C1 (centres undefined) | u | 0 | 30*
O=C(Nc1ccccc1)N1CC(=O)N2[C@H](CO)[C@@H](c3ccc(C#CC4CCCCC4)cc3)[C@@H]2C1 | -3 | 0 | 16*
O=C(c1ccccc1F)N1CC[C@@H]2[C@@H](CO)Nc3ccc(C#Cc4ccccc4F)cc3[C@@H]21 | 2 | 3 | 2
CC(C)CC#Cc1ccc2c(c1)O[C@@H](CN(C)C(=O)C1CCCCC1)[C@H](C)CN([C@@H](C)CO)S2(=O)=O | 3 | -1 | 17*
COC(=O)c1ccc(-n2c(C)nc(=O)c(-c3ccccc3)c2C)cc1 | x | x | -6
C[C@@H]1CN([C@H](C)CO)S(=O)(=O)c2ccc(/C=C/c3ccccc3)cc2O[C@H]1CN(C)C(=O)NC1CCCC1 | 4 | -4 | 15*
CCN(CC)C(=O)c1ccc2sc([C@@H]3O[C@H](CO)[C@H](O)[C@H](O)[C@H]3O)nc2c1 | -10 | 0 | x
O=C(Nc1cc(F)ccc1F)N1CC(=O)N2[C@@H](CO)[C@@H](c3ccc(C#CC4CCCCC4)cc3)[C@@H]2C1 | 3 | -1 | 21*
COc1ccc(CNC(=O)CCS(=O)(=O)c2ccc3c(c2)NC(=O)CS3)cc1 | 35* | 1 | 2
COc1ccc(NC(=O)c2ccccc2C(=O)N2CCCCC2)cc1 | -2 | x | x
CC(C)CC#Cc1ccc2c(c1)O[C@@H](CN(C)Cc1ccccc1F)[C@@H](C)CN([C@@H](C)CO)S2(=O)=O | -3 | x | 16*
CC1CCN(C(=O)c2cc3c(=O)n4ccccc4nc3s2)CC1 | -2 | x | -14
COc1cccc(CN(C)C[C@H]2OCc3ccccc3-c3c(n(C)c4ccccc34)C(=O)N([C@@H](C)CO)C[C@H]2C)c1 | -41 | -1 | 2
C#CCN1C=CC(=O)[C@@H](OC(=O)Nc2ccc(OC)cc2)[C@H]1c1ccccc1Br | 19 | 1 | 8
C[C@H](CO)N1C[C@H](C)[C@H](CN(C)S(=O)(=O)c2ccc(F)cc2)Oc2cc(-c3cccc(F)c3)ccc2S1(=O)=O | 1 | 1 | 13
CCCCN1C(=O)C(CC(=O)NCc2cccs2)CC(C(=O)N(C)C)=C1C (centres undefined) | -4 | 0 | -1
Cc1noc(C)c1NC(=O)Nc1ccc2c(c1)C(=O)N([C@H](C)CO)C[C@H](C)[C@@H](CN(C)S(=O)(=O)c1cn(C)cn1)OCCCC[C@@H](C)O2 | -3 | 0 | -4
COC(=O)c1ccc(CNC(=O)c2ccc(OC)c(S(=O)(=O)NC3CCCC3)c2)cc1 | -3 | 99* | -5
SMILES | DENV2 CPE | E-sel inducer | SIRT5 inh
O=C(CN1CCOCC1)N[C@H]1CC[C@@H](CCNC(=O)C2CCCCC2)O[C@H]1CO | 3 | 0 | 0
O=C(c1cccnc1)N1CC(=O)N2[C@H](CO)[C@@H](c3ccc(-c4cccnc4)cc3)[C@@H]2C1 | 12 | 0 | 4
C[C@@H]1CN([C@H](C)CO)S(=O)(=O)c2ccc(C#C[C@@H](C)O)cc2O[C@H]1CN(C)C(=O)CN(C)C | -11 | 0 | -1
CCOC(=O)N1CCN(C(=O)c2cnn(-c3ccccc3)c2NC(=O)c2ccccc2F)CC1 | x | x | 0
O=C(NCCc1ccccc1)c1ccc(S(=O)(=O)N2CCCCC2)cc1 | -1 | 0 | x
CCCNC(=O)C1(C)CCN(C(=O)C2(c3ccc(Cl)cc3)CCCC2)C1 (centres undefined) | 0 | 0 | x
Cc1c(C(=O)N2CCCCCC2)nnn1-c1nonc1N | x | x | 0
C#CCOCCOCCOCCNc1nc(N2CCOCC2)nc(N2CCN(C(=O)[C@H](Cc3ccc(O)cc3)n3cc([C@@H](N)CC(C)C)nn3)CC2)n1 | 20* | 0 | x
Cc1nc(-c2ccccc2)sc1C(=O)NS(=O)(=O)c1ccc(CN2CCN(c3ccccc3)CC2)cc1 | u | 8 | 22*
CN(c1ccc(O)cc1)S(=O)(=O)c1ccc2ccccc2c1 | -2 | x | -2
CCCCN1CCC(CN2C(=S)NC[C@@H]2CC(C)C)CC1 | 12 | 0 | -8
COc1ccccc1NC(=O)c1cc([N+](=O)[O-])ccc1NCCN1C(=O)CCC1=O | 13 | x | -1
CCOC(=O)c1sc2nc(N3CCOCC3)c3c(c2c1N)CCC3 | x | -1 | x
C[C@H]1CN([C@@H](C)CO)C(=O)Cc2cc(NS(=O)(=O)c3cccs3)ccc2O[C@@H]1CN(C)C(=O)Nc1cccc2ccccc12 | u | -11 | x
COCC(=O)NC[C@H]1N[C@H](CO)[C@H]1c1ccc(C2=CCCCC2)cc1 | -1 | 0 | 37*
Cc1occc1C(=O)NNC(=O)COc1ccc(Br)cc1Br | 6 | -3 | -2
CN(C)CC(=O)N[C@H]1C=C[C@@H](CC(=O)NCCN2CCCCC2)O[C@@H]1CO | 59* | 0 | 4
COC(=O)c1ccc(N2CCOCC2)c(NC(=O)c2cc3ccccc3o2)c1 | -1 | -1 | 2
CNC[C@H]1Oc2ccc(NC(=O)Cn3cnnn3)cc2C(=O)N([C@@H](C)CO)C[C@H]1C | 32* | 0 | 0
Cc1ccc2c(c1)c1c(n2CC(O)CN2CCCCCC2)CCCC1 (centres undefined) | 8 | 0 | -6
Cc1cc(Br)ccc1NC(=O)CNC(=O)Cc1ccc(S(=O)(=O)N2CCOCC2)s1 | 39* | 3 | 0
Cc1cc(C)nc(NS(=O)(=O)c2cccs2)c1 | u | x | -19
CCCN1C[C@H](C)[C@H](OC)CN(C)C(=O)c2cc(NC(=O)CC(F)(F)F)ccc2OC[C@H]1C | -4 | 0 | -2
CCCCC[C@H]1CN(CCc2ccccc2)C(=O)[C@@H]1CC(=O)NCc1ccc(OC)cc1 | 24* | x | x
COc1ccc(Cl)cc1NC(=O)CCN1CCN(Cc2ccccc2)CC1 | u | 0 | 22*

Compound activity: PubChem, Broad Institute
